Experimental data as given in ChEMBL document CHEMBL3593191, “Ethyl 2-((4-Chlorophenyl)amino)thiazole-4-carboxylate and Derivatives Are Potent Inducers of Oct3/4” (2015).
Each block holds one compound with its values, some of them ahead of it. Activity calls are given as the source filed them. The rule behind the calls is not given here.

Columns and labels:
[1] = molecular target: POU domain, class 5, transcription factor 1 (Homo sapiens) (UniProt Q01860); test: Activation of Oct3/4 (unknown origin) expressed in HEK293 cells after 72 hrs by luciferase reporter gene assay relative to control; type: cell-based
Chain of POU domain, class 5, transcription factor 1 (Homo sapiens) (Q01860 whole entry, the tested form may be a part): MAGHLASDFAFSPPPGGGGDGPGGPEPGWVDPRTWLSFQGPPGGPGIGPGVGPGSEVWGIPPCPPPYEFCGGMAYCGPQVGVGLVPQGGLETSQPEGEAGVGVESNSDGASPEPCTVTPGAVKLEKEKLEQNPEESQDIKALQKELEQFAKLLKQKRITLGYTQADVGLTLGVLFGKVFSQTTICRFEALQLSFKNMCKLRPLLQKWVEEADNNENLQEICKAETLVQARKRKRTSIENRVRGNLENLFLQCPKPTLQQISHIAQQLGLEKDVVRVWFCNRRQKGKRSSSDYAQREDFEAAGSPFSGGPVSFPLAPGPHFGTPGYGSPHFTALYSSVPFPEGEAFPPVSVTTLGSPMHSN
Outline: (§1)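 HEK293 cells stably carrying luciferase under a human Oct3/4 promoter (HEK-Oct3/4), or NCCIT cells lentivirally transduced with an Oct3/4 transcriptional response element reporter (NCCIT-Oct3/4, kept under 400 ng/mL puromycin). Cells seeded at 100,000/well for 24 h, then treated with compound. Lysed for 10 min at 37°C, luciferin/ATP mix added, read after 3 min. Signal given as percent of control cells; at least five independent experiments.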

[2] = molecular target: POU domain, class 5, transcription factor 1 (Homo sapiens) (UniProt Q01860); test: Activation of Oct3/4 (unknown origin) expressed in human HEK293 cells after 48 hrs by luciferase reporter gene assay relative to control; type: cell-based; outline: as §1
HEK293 [3] = test: Increase of Oct3/4 expression in human HEK293 cells after 72 hrs by immunoblotting; type: functional, cell-based
Outline: (§2)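 Immunoblot. Compound-treated cells lysed in urea lysis buffer (6 M urea, 0.5% Triton X-100, protease/phosphatase inhibitors). 40 µg total protein run on 10% SDS-PAGE. Probed with Oct3/4, Nanog or Lin28 antibodies, with vinculin or β-actin as loading control. Primary antibody 1:1000 overnight at 4°C, secondary 1:10,000 for 1 h at RT; ECL detection.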

[4] = molecular target: POU domain, class 5, transcription factor 1 (Homo sapiens) (UniProt Q01860); test: Activation of Oct3/4 (unknown origin) expressed in HEK293 cells assessed as accumulation of Nanog after 72 hrs by immunoblotting; type: cell-based; outline: as §2
HEK293 [5] = test: Increase of Oct3/4 gene expression in human HEK293 cells after 72 hrs by RT-PCR analysis; type: functional, cell-based
Outline: (§3)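 qRT-PCR of pluripotency-related genes in compound-treated HEK293 cells or primary human skin fibroblasts, against an endogenous control gene. Values normalized to DMSO-treated cells as mean ± SD of quadruplicates, representative of two independent experiments.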

[6] = molecular target: POU domain, class 5, transcription factor 1 (Homo sapiens) (UniProt Q01860); test: Activation of Oct3/4 (unknown origin) expressed in HEK293 cells assessed as increase of Nanog gene expression after 72 hrs by RT-PCR analysis; type: cell-based; outline: as §3
[7] = molecular target: POU domain, class 5, transcription factor 1 (Homo sapiens) (UniProt Q01860); test: Activation of Oct3/4 (unknown origin) expressed in HEK293 cells assessed as increase of Sox2 gene expression after 72 hrs by RT-PCR analysis; type: cell-based; outline: as §3
[8] = molecular target: POU domain, class 5, transcription factor 1 (Homo sapiens) (UniProt Q01860); test: Activation of Oct3/4 (unknown origin) expressed in HEK293 cells assessed as increase of Lin28 gene expression after 72 hrs by RT-PCR analysis; type: cell-based; outline: as §3
[9] = molecular target: POU domain, class 5, transcription factor 1 (Homo sapiens) (UniProt Q01860); test: Activation of Oct3/4 (unknown origin) expressed in HEK293 cells assessed as […] of Rex1 gene expression after 72 hrs by RT-PCR analysis; type: cell-based; outline: as §3
[10] = molecular target: POU domain, class 5, transcription factor 1 (Homo sapiens) (UniProt Q01860); test: Activation of Oct3/4 (unknown origin) transcriptional activity expressed in human NCCIT cells after 72 hrs by luciferase reporter gene assay relative to control; type: cell-based; outline: as §1
[11] = molecular target: POU domain, class 5, transcription factor 1 (Homo sapiens) (UniProt Q01860); test: Activation of Oct3/4 (unknown origin) transcriptional activity expressed in human NCCIT cells at 20 uM by luciferase reporter gene assay relative to control; type: cell-based; settings: TDE = time-dependent effect; outline: as §1
[12] = molecular target: POU domain, class 5, transcription factor 1 (Homo sapiens) (UniProt Q01860); test: Activation of Oct3/4 (unknown origin) expressed in human NCCIT cells assessed as accumulation of Nanog after 72 hrs by immunoblotting; type: cell-based; outline: as §2
[13] = molecular target: POU domain, class 5, transcription factor 1 (Homo sapiens) (UniProt Q01860); test: Activation of Oct3/4 (unknown origin) expressed in human NCCIT cells at 5 uM after 72 hrs by luciferase reporter gene assay relative to control; type: cell-based
[14] = molecular target: POU domain, class 5, transcription factor 1 (Homo sapiens) (UniProt Q01860); test: Activation of Oct3/4 (unknown origin) expressed in human NCCIT cells at 20 uM after 2 hrs by luciferase reporter gene assay relative to control; type: cell-based
[15] = molecular target: POU domain, class 5, transcription factor 1 (Homo sapiens) (UniProt Q01860); test: Activation of Oct3/4 (unknown origin) expressed in human HeLa cells after 72 hrs by luciferase reporter gene assay relative to control; type: cell-based
[16] = molecular target: POU domain, class 5, transcription factor 1 (Homo sapiens) (UniProt Q01860); test: Activation of Oct3/4 (unknown origin) expressed in human HeLa cells assessed as accumulation of Nanog after 72 hrs by immunoblotting; type: cell-based; outline: as §2
Fibroblast [17] = test: Increase of Oct3/4 gene expression in human fibroblasts after 48 hrs by RT-PCR analysis relative to control; type: functional; outline: as §3
[18] = molecular target: POU domain, class 5, transcription factor 1 (Homo sapiens) (UniProt Q01860); test: Activation of Oct3/4 in human fibroblasts assessed as increase of Lin28 gene expression after 48 hrs by RT-PCR analysis relative to control; outline: as §3
[19] = molecular target: POU domain, class 5, transcription factor 1 (Homo sapiens) (UniProt Q01860); test: Activation of Oct3/4 in human fibroblasts assessed as increase of Rex1 gene expression after 48 hrs by RT-PCR analysis relative to control; outline: as §3
[20] = molecular target: POU domain, class 5, transcription factor 1 (Homo sapiens) (UniProt Q01860); test: Activation of Oct3/4 in human fibroblasts assessed as increase of Nanog gene expression after 48 hrs by RT-PCR analysis relative to control; outline: as §3
[21] = molecular target: POU domain, class 5, transcription factor 1 (Homo sapiens) (UniProt Q01860); test: Activation of Oct3/4 in human fibroblasts assessed as repression of N-cadherin gene expression after 48 hrs by RT-PCR analysis relative to control; outline: as §3
[22] = molecular target: POU domain, class 5, transcription factor 1 (Homo sapiens) (UniProt Q01860); test: Activation of Oct3/4 in human fibroblasts assessed as increase of Lin28 protein expression after 72 hrs by immunoblotting relative to control; outline: as §2
[23] = molecular target: POU domain, class 5, transcription factor 1 (Homo sapiens) (UniProt Q01860); test: Activation of Oct3/4 in human fibroblasts assessed as increase of Nanog protein expression after 72 hrs by immunoblotting relative to control; outline: as §2
[24] = molecular target: POU domain, class 5, transcription factor 1 (Homo sapiens) (UniProt Q01860); test: Activation of Oct3/4 in human fibroblasts assessed as co-expression of Oct3/4 and Sox2 after 5 days by immunocytochemistry analysis
Outline: (§4)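 Primary human fibroblasts seeded at 10,000 cells/well on Geltrex. After 24 h, treated for 5 days in DMEM/F12 with 20% knockout serum replacement, 10 ng/mL bFGF and 1 mM β-mercaptoethanol. Fixed in 4% PFA, blocked with 5% goat serum/0.3% Triton. Stained overnight at 4°C for Oct3/4 (1:400), Nanog (1:1000), Sox2 (1:100) or Klf4 (1:100), then Alexa 594/488 secondary for 1 h.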

[25] = molecular target: POU domain, class 5, transcription factor 1 (Homo sapiens) (UniProt Q01860); test: Activation of Oct3/4 in human fibroblasts assessed as co-expression of Nanog and Klf4 after 5 days by immunocytochemistry analysis; outline: as §4
Fibroblast [26] = test: Induction of endogenous cellular parameters in human fibroblasts assessed as increase in ALP-FITC signal using propidium iodide staining after 5 days; type: functional, cell-based
[27] = molecular target: POU domain, class 5, transcription factor 1 (Homo sapiens) (UniProt Q01860); test: Activation of Oct3/4 (unknown origin) expressed in HEK293 cells at 20 uM after 72 hrs by luciferase reporter gene assay relative to control; type: cell-based; outline: as §1
[28] = molecular target: POU domain, class 5, transcription factor 1 (Homo sapiens) (UniProt Q01860); test: Activation of Oct3/4 (unknown origin) expressed in HEK293 cells at 40 uM after 72 hrs by luciferase reporter gene assay relative to control; type: cell-based; outline: as §1

- Activity [1]: inactive
SMILES: CCOC(=O)c1csc(Nc2ccc(Nc3nc(C(=O)OCC)cs3)cc2)n1

- Activity [1]: inactive
SMILES: CN(C)CCCNC(=O)c1csc(Nc2ccc(Cl)cc2)n1

- Activity [1]: Active
- Activity [2]: inactive
- Activity [4]: Active
- Activity [6]: Active
- Activity [7]: Active
- Activity [8]: inactive
- Activity [9]: Active
- Activity [10]: Dose-dependent effect
- fold change (FC) [10]: 4
- Activity [11]: tde
- Activity [12]: Active
- Activity [13]: Active
- Activity [14]: Active
- Activity [15]: Dose-dependent effect
- Activity [16]: Dose-dependent effect
- fold change (FC) [18]: 20
- fold change (FC) [19]: 30
- fold change (FC) [20]: 2
- Activity [21]: Active
- Activity [22]: Active
- Activity [23]: Active
- Activity [24]: Active
- Activity [25]: Active
- fold change (FC) [27]: 2
- fold change (FC) [28]: 3.5
SMILES: CCOC(=O)c1csc(Nc2ccc(Cl)cc2)n1
- Activity (HEK293 [3]): Dose-dependent effect
- Activity (HEK293 [5]): Active
- fold change (FC) (Fibroblast [17]): 15
- Activity (Fibroblast [26]): Active

- Activity [1]: inactive
SMILES: CCOC(=O)c1csc(N)n1

- Activity [1]: Active
SMILES: CCOC(=O)c1csc(Nc2ccccc2)n1

- Activity [1]: Active
SMILES: CCOC(=O)c1csc(Nc2ccc(Cl)c(Cl)c2)n1

- Activity [1]: inactive
SMILES: CCCCNc1nc(C(=O)OCC)cs1

- Activity [1]: inactive
SMILES: O=C(O)c1csc(Nc2ccc(Cl)cc2)n1

- Activity [1]: inactive
SMILES: C=CCNc1nc(C(=O)OCC)cs1

- Activity [1]: inactive
SMILES: CCOC(=O)c1csc(NC(C)=O)n1

- Activity [1]: inactive
SMILES: CCOC(=O)c1csc(NCc2ccccc2)n1

- Activity [1]: inactive
SMILES: O=C(O)c1csc(Nc2ccc(Cl)cc2Cl)n1

- Activity [1]: Active
SMILES: CCOC(=O)c1csc(Nc2cccc(Cl)c2)n1

- Activity [1]: Active
SMILES: CCOC(=O)c1csc(Nc2cccc(F)c2)n1

- Activity [1]: inactive
SMILES: O=C(O)c1csc(Nc2cccc(Cl)c2)n1

- Activity [1]: inactive
SMILES: O=C(O)c1csc(Nc2cc(Cl)ccc2Cl)n1

- Activity [1]: Active
SMILES: CCOC(=O)c1csc(Nc2ccc(Cl)cc2Cl)n1
